The record followed here is ChEMBL document CHEMBL1811758, “Inhibition of monoamine oxidase by C5-substituted phthalimide analogues” (Bioorg Med Chem, 2011).

Series [1] deals with T1, Amine oxidase [flavin-containing] B (Homo sapiens, UniProt P27338).
T1 sequence (P27338 whole entry): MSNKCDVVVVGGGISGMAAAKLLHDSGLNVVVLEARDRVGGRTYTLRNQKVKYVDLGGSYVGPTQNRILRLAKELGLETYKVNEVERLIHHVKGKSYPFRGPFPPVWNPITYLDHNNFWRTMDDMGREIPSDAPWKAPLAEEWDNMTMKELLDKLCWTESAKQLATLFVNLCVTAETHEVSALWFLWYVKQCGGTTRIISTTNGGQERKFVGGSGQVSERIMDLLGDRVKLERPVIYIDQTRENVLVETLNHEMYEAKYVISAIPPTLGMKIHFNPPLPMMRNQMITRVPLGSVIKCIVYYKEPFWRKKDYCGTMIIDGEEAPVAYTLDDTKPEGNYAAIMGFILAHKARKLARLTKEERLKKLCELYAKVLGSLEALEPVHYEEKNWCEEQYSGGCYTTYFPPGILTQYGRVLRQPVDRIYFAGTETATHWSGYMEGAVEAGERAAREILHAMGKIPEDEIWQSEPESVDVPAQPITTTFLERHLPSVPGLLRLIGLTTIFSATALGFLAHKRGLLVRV
The experiment in a line: Inhibition of human recombinant MAOB expressed in insect cells using kynuramine substrate by fluorescence spectroscopy.

Series [2] deals with T2, Amine oxidase [flavin-containing] A (Homo sapiens, UniProt P21397).
T2 sequence (P21397 whole entry): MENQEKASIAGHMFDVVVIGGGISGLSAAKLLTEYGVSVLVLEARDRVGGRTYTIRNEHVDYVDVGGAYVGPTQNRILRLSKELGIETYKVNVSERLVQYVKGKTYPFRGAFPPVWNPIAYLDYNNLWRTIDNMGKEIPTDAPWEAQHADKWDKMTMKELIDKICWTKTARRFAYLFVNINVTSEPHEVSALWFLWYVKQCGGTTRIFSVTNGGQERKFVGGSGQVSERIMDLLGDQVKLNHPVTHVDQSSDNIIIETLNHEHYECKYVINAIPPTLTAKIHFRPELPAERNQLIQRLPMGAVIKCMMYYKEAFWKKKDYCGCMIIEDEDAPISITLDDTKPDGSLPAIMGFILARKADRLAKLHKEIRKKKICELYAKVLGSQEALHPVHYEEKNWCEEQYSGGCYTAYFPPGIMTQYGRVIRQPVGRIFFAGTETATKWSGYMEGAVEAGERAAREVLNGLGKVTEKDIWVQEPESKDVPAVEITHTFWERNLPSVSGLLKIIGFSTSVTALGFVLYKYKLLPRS
Briefly: Inhibition of human recombinant MAOA expressed in insect cells using kynuramine substrate at 100 uM by fluorescence spectroscopy. The essentials:
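MAO-A (insect-cell microsomes) was incubated with kynuramine (45 µM final) for 20 min at 37 °C in isotonic phosphate buffer, pH 7.4, with inhibitor at a maximum tested concentration of 100 µM. The reaction was stopped with NaOH, and 4-hydroxyquinoline was read fluorometrically (ex 310/em 400 nm). Percent inhibition is the mean of duplicates.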

The target of series [3] is T1, Amine oxidase [flavin-containing] B. Briefly: Inhibition of human recombinant MAOB expressed in insect cells using kynuramine substrate at 100 uM by fluorescence spectroscopy. The method, boiled down: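 Single-point MAO-B assay: inhibitor at a maximum of 100 µM, kynuramine 30 µM final, 20 min at 37 °C in isotonic 100 mM potassium phosphate, pH 7.4. NaOH was added to stop the reaction, and 4-hydroxyquinoline was measured by fluorescence (ex 310/em 400 nm). Duplicate determinations were made, with percent inhibition reported.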

Series [4] concerns the target T2, Amine oxidase [flavin-containing] A. The experiment in a line: Inhibition of human recombinant MAOA expressed in insect cells using kynuramine substrate by fluorescence spectroscopy.
Series [5] shares this target. Briefly: Inhibition of human recombinant MAOA expressed in insect cells using kynuramine substrate using Cheng and Prusoff equation by fluorescence spectroscopy.
Series [6] addresses T1, Amine oxidase [flavin-containing] B. The experiment in a line: Inhibition of human recombinant MAOB expressed in insect cells using kynuramine substrate using Cheng and Prusoff equation by fluorescence spectroscopy.
The species named for series [7] is Homo sapiens. The experiment in a line: Selectivity index, ratio of Ki for human recombinant MAOA to Ki for human recombinant MAOB. The essentials: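 Recombinant human MAO-A and MAO-B from baculovirus-infected insect-cell microsomes. Kynuramine at 45 µM (A) or 30 µM (B) final, in 100 mM potassium phosphate pH 7.4 made isotonic with KCl. 37 °C for 20 min, stopped with NaOH; 4-hydroxyquinoline fluorescence read at ex 310/em 400 nm. IC50 from 9–10 concentrations, duplicate. Ki = IC50/(1+[S]/Km), Km 16.1 (A), 22.7 µM (B); ratio Ki(A)/Ki(B).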

Series [8] addresses T2, Amine oxidase [flavin-containing] A. The experiment in a line: Time dependent inhibition of human recombinant MAOA expressed in insect cells at 13.42 uM preincubated 0 to 60 mins before kynuramine substrate addition by fluorescence spectroscopy. The essentials:
(§1)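 Enzyme (0.03 mg/mL) was preincubated with inhibitor for 0, 15, 30 or 60 min at 37 °C in isotonic 100 mM potassium phosphate, pH 7.4. Preincubation inhibitor was 13.42 µM for MAO-A and 5.00 µM for MAO-B. Kynuramine was then added (45 µM for MAO-A, 30 µM for MAO-B), giving final enzyme 0.015 mg/mL and final inhibitor 6.71 µM (A) or 2.5 µM (B). After 15 min at 37 °C and NaOH stop, 4-hydroxyquinoline fluorescence was read, in triplicate.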

In series [9] the target is T1, Amine oxidase [flavin-containing] B. The experiment in a line: Time dependent inhibition of human recombinant MAOB expressed in insect cells at 5 uM preincubated 0 to 60 mins before kynuramine substrate addition by fluorescence spectroscopy. The essentials:
as §1

For series [10], the target named is T2, Amine oxidase [flavin-containing] A. The experiment in a line: Reversible inhibition of human recombinant MAOA expressed in insect cells using kynuramine substrate by Lineweaver-Burk plot. The essentials:
(§2)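 Kynuramine at 15, 30, 60 and 90 µM; MAO-A at 0.015 mg/mL in the reaction; inhibitor at 0, 1.7, 3.4 and 6.8 µM. Reactions ran in isotonic potassium phosphate (100 mM, pH 7.4) at 37 °C for 20 min and were stopped with NaOH. Initial rates were read by 4-hydroxyquinoline fluorescence (ex 310/em 400 nm) and plotted double-reciprocally.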

The target of series [11] is T1, Amine oxidase [flavin-containing] B. Briefly: Reversible inhibition of human recombinant MAOB expressed in insect cells using kynuramine substrate by Lineweaver-Burk plot. The method, boiled down:
(§3)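 Initial MAO-B rates (0.015 mg/mL enzyme) were measured at kynuramine 15, 30, 60 and 90 µM, without inhibitor and with 0.625, 1.25 or 2.5 µM inhibitor. Incubation was 20 min at 37 °C in isotonic 100 mM potassium phosphate, pH 7.4, followed by NaOH stop. 4-Hydroxyquinoline fluorescence (ex 310/em 400 nm) was read, and Lineweaver–Burk plots were drawn.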

In series [12] the target is T2, Amine oxidase [flavin-containing] A. Briefly: Competitive inhibition of human recombinant MAOA expressed in insect cells using kynuramine substrate by Lineweaver-Burk plot. The method, boiled down:
as §2

The target of series [13] is T1, Amine oxidase [flavin-containing] B. The experiment in a line: Competitive inhibition of human recombinant MAOB expressed in insect cells using kynuramine substrate by Lineweaver-Burk plot. The essentials: as §3

On to `O=C1NC(=O)c2ccccc21` [PHTHALIMIDE], for which the IC50 – broadly, the midpoint of a concentration-inhibition curve – in series [1] is 134000 nM.
With `O=C1c2ccccc2C(=O)N1Cc1ccccc1`, in series [2] (100 µM), the “inhibition (INH)” value is recorded as “Not Active”. Further, the inhibition – broadly, the share of the control response that was lost under treatment – at 100 µM in series [3] came out at 20.2%.
For the compound `O=C1NC(=O)c2cc(Oc3ccc4ccccc4c3)ccc21`, the half-inhibitory concentration (IC50) in series [4] came out at 920 nM; in series [1] it was 33 nM. For the same compound, the inhibition constant (Ki) (as a rule, a dissociation constant, usually derived from enzyme kinetics or from competition with a known ligand) came to 200 nM in series [5] and 10 nM in series [6]. Also, the Ratio Ki in [7] turned out to be 17.
`O=C1NC(=O)c2cc(Oc3ccc(Br)cc3)ccc21`: the results for the half-maximal inhibitory concentration (IC50) in series [4] and in series [1] were 1080 nM and 55 nM, respectively. In addition, the Ki stood at 285 nM in series [5] and 24 nM in series [6]. In [7], the Ratio Ki stood at 12.
Consider `O=C1NC(=O)c2cc(OC/C=C/c3ccccc3)ccc21`, for which the IC50 was 8990 nM in [4] and 46 nM in series [1]. Moreover, the Ki in series [5] was determined as 2370 nM; in series [6], 20 nM. Also, the Ratio Ki in [7] turned out to be 120.
Turning to `O=C1NC(=O)c2cc(OCCCc3ccccc3)ccc21`, the 50% inhibitory concentration (IC50) in [4] worked out at 1730 nM; in series [1] it was 50 nM. Moreover, the results for the inhibition constant (Ki) in [5] and in [6] were 460 nM and 20 nM, respectively. In addition, the Ratio Ki in [7] was 21.
Take `O=C1c2ccccc2C(=O)N1c1ccccc1` [N-PHENYL-PHTHALIMIDE]: the inhibition at 100 µM in series [2] amounted to 10.5%; in [3], 50.3%.
As to `O=C1NC(=O)c2cc(Oc3ccccc3)ccc21`, the concentration for half-maximal inhibition (IC50) in series [4] was 5850 nM; in series [1] it was 2490 nM. Further, the Ki stood at 1540 nM in series [5] and 1070 nM in series [6]. Further, the Ratio Ki in [7] stood at 1. For the same compound, the TDI result in series [8] and in [9] was “Not Active” in each case. Besides, the “inhibition (INH)” value in series [10], in series [11], in series [12] and in [13] was “Active” each time.
